Only a selection was taken, and hits are over-represented in it overall.
UPR XBP1 act = activators of adaptive XBP1 UPR arm, primary screen, cell-based, CHO-XBP1 luciferase reporter, luminescence, uHTS. IRE1-XBP1 UPR activation; percent of tunicamycin response, DMSO as zero. activation, % at 20 µM. hit rate 0.33% among 330,000. AID 463104, 2010;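 active = versus positive control, 20 µM dose yields 30% or more activation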;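 also: 100% = tunicamycin at 10 µg/mL and 0% = DMSO only wells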
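Material: IRE1-XBP1 luciferase reporter CHO line / Quantity: one thousand reporter cells per well / Buffer or medium: F12 with 10% serum / Compound: 20 µM single concentration, DMSO 1% / Times: 6 h treatment, 37 °C / Detection: Steady-Glo luciferase glow luminescence, 10 min after reagent addition / Benchmarks: tunicamycin high, DMSO low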
A1 inh = caspase 3/7 activation in MEF A1-2A-BIM cells, primary screen, A1 inhibitor project, cell-based, luminescence, HTS; Caspase-Glo 3/7 luminescence, 3 h; percent of clofoctol response, vehicle zero; caspase activation, % (concentration not given with the values); hit rate 0.066% among 330,000;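 active = over half of replicate activation scores above 10%, or exactly half above 10 with the replicate mean above 10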
CHOP inh = inhibitors of CHOP promoter induction, primary screen, cell-based, unfolded protein response, luciferase reporter. CHO-K1 CHOP-promoter luciferase, tunicamycin-induced, 15-18 h. inhibition, % at 10 µM. hit rate 3.8% among 220,000;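 active = compounds that reduced the stress-induced luciferase reporter signal by more than about 70% of percent inhibition, limit read from the data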;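 also: 0% = tunicamycin plus vehicle and 100% = wells without tunicamycin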
UPR CHOP act = activators of apoptotic CHOP UPR arm, primary screen, cell-based, CHO-CHOP luciferase reporter, luminescence, uHTS; UPR activation; percent of tunicamycin response over DMSO baseline; activation, % at 10 µM; hit rate 0.34% among 330,000;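 active = at 10 µM dose, activation of 40% or more, normalized to positive control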;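 also: 100% = tunicamycin at 10 µg/mL and 0% = DMSO alone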
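Test system: CHO CHOP reporter cells. Input: 500 CHO-CHOP cells per well. Medium: F12 with 10% FBS. Technique: luciferase luminescence. Measure: percent activation relative to tunicamycin control. Dosing: 10 µM compound, 0.5% DMSO. Timing: 16-18 h cell attachment, then 6 h compound exposure, 37 °C.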
UPR CHOP confirm = activators of apoptotic CHOP UPR arm, confirmation, cell-based, CHO-CHOP luciferase reporter, single concentration; shares compounds with UPR CHOP act; CHO-CHOP cells, CHOP-luciferase reporter luminescence; percent of tunicamycin response, DMSO as zero; activation, % at 10 µM; hit rate 64% among 1,000; AID 463112, 2010; in the data active = activation above about 33%;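 also: 0% = DMSO wells and 100% = tunicamycin 10 µg/mL wells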
UPR XBP1 confirm = IRE1-XBP1 UPR arm activators, confirmation, cell-based, CHO-XBP1 luciferase reporter, luminescence, single concentration. shares compounds with UPR XBP1 act. hit rate 63% among 1,000. AID 485299, 2010. activation, % at 20 µM;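 active = reporter signal at least 30% of the positive control's activation in two or more of four replicate wells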;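 also: plate controls were DMSO negative control for no effect and tunicamycin 10 µg/mL positive control for full effect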
Numbers without * were called inactive; ? = inconclusive; . = no result given.

SMILES | UPR XBP1 act | A1 inh | CHOP inh | UPR CHOP act | UPR CHOP confirm | UPR XBP1 confirm
Cc1ccc(C(=O)COC(=O)CCN2C(=O)C3C4C=CC(C5CC45)C3C2=O)cc1 (configuration not stated) | -1 | 1 | . | 0 | . | .
c1ccc(CCc2nn3c(Cn4nnc5ccccc54)nnc3s2)cc1 | 1 | 1 | 41 | 2 | . | .
O=C(Nc1nc(-c2ccc(F)c(F)c2)cs1)Nc1ccc(F)cc1F | 74* | 0 | . | 47* | 53* | 123*
COc1ccc(-c2ccc3oc(-c4ccsc4)cc(=O)c3c2)cc1F | 3 | -2 | . | 2 | . | .
CCN(CC)S(=O)(=O)c1cccc(C(=O)NCCc2ccccc2)c1 | 2 | 0 | . | 3 | . | .
COc1ccc(Cn2c(SCc3ccc(C)cc3)nc3cc(OC)c(OC)cc3c2=N)cc1Cl | 32* | 3 | 72* | 88* | 39* | 7
Cc1c(NC(=S)NC(=O)CC(C)C)c(=O)n(-c2ccccc2)n1C | -3 | 0 | 18 | 0 | . | .
O=C(Oc1ccccc1/C=C\C(=O)c1cc2ccccc2o1)c1ccccc1 | 27 | -1 | -37 | 73* | 244* | .
Cc1cc(C)nc(/N=C(/NC(=O)Nc2ccc(Cl)c(Cl)c2)Nc2cccc(Cl)c2)n1 | -1 | 0 | 1 | 4 | . | .
CCOC(=O)CSc1c(-c2cccs2)[nH]c2ccccc12 | -1 | -1 | -23 | 0 | . | .
COc1cc(SC#N)ccc1N=Cc1c(C)[nH]n(-c2ccc(Cl)cc2)c1=O | 101* | -1 | 104* | 86* | 89* | 134*
Cc1ccc(OCC(=O)N2CCN(C(=O)CCC3CCCC3)CC2)cc1 | -4 | 0 | 29 | 2 | . | .
C#CCn1c(=NC(=O)c2ccc(S(=O)(=O)N3CCc4ccccc4C3)cc2)sc2cc(S(N)(=O)=O)ccc21 | 58* | 0 | 110* | 82* | 20 | 83*
Cc1cnc(NC(=O)c2cc(S(=O)(=O)N(C)C)ccc2N2CCCC2)s1 | 98* | 1 | . | 96* | 105* | 87*
COc1cccc(CNC(=O)c2ccc(Cl)c(NC3=NC4CS(=O)(=O)CC4S3)c2)c1 (configuration not stated) | 3 | 1 | . | 2 | . | .
COC(=O)c1cc(=O)n(CCc2ccc(OC)c(OC)c2)c(=Nc2ccc(F)c(Cl)c2)s1 | 13 | 0 | -22 | 41* | 63* | .
FC(F)(F)c1nnc2c(Sc3ccccc3)nc3ccc(Cl)cc3n12 | 115* | 0 | -104 | 233* | 152* | 124*
CCOc1ccc(CCNC(=O)CCC(=O)N2CCSc3ccccc32)cc1OCC | 1 | . | . | -1 | . | .
O=C(OCCCc1cc2ccccc2c(=O)o1)c1ccc(C(F)(F)F)cc1 | 0 | 0 | . | 3 | . | .
Cc1nc([N+](=O)[O-])cn1CC(=O)c1ccc(F)cc1 | 3 | ? | . | 1 | . | .
COc1ccc(C(=O)/C=C2/C(=O)Nc3ccccc32)cc1 | 16 | 2 | . | 20 | . | .
COc1ccc(-c2csc3nc(-c4ccc(C)cc4)oc(=O)c23)cc1OC | 59* | 0 | 63 | 57* | 32 | 42*
CS(=O)(=O)Oc1ccc2c(c1)O/C(=C\C=C\c1ccccc1)C2=O | 47* | -1 | 31 | 154* | 34* | 2
CC(=O)c1cccc(N=Cc2c(O)c3ccccc3oc2=O)c1 | 147* | 2 | . | 159* | 35* | 93*
COc1ccc(-c2cc(=O)oc3c(C)c(OC(=O)c4cccs4)ccc23)cc1 | 80* | 17* | 80* | 66* | 89* | 114*
SMILES | UPR XBP1 act | A1 inh | CHOP inh | UPR CHOP act | UPR CHOP confirm | UPR XBP1 confirm
COc1ccccc1-c1nnc(SCC(=O)Nc2c(Cl)cccc2Cl)o1 | 2 | -1 | -21 | 1 | . | .
CCOc1ccccc1-n1c(SCC(=O)Nc2ccc(CC)cc2)nc2n[nH]c(C)c2c1=N | 246* | 0 | 96* | 181* | 107* | 233*
CCOC(=O)N1CCN(S(=O)(=O)c2ccc(C(=O)Nc3nc4c(s3)CC(C)CC4)cc2)CC1 (configuration not stated) | 62* | 0 | 93* | 64* | 96* | 116*
CCN(C[C@H]1N[C@@](C)(C(=O)OC)[C@H]2C(=O)N(C)C(=O)[C@@H]12)C(=O)Nc1ccc(C)cc1 | 0 | 0 | . | 1 | . | .
COc1ccc(OC)c(NC(=O)c2cc3oc4ccccc4c3cc2O)c1 | 37* | 0 | 28 | 2 | . | 6
O=C(Nc1ccc(Cl)cc1Cl)c1n[nH]c(Cn2cncn2)n1 | -4 | -1 | -6 | 4 | . | .
CC(=O)Nc1ccc(N=Cc2c(O)c(C(=O)Nc3ccccc3)cc3ccccc23)cc1 | 90* | 0 | 40 | 45* | 43* | 13
Cn1c(SCC(=O)Nc2ccccc2F)nnc1C1CCCCC1 | -4 | -1 | . | -1 | . | .
CCc1ccc2nc(N(CCCN(C)C)C(=O)c3ccc(S(=O)(=O)N4CCc5ccccc5C4)cc3)sc2c1 | 59* | 24* | . | 41* | 30 | 59*
CC(C)=CCN1CCN(Cc2cccc3nonc23)CC1CCO (configuration not stated) | 0 | 0 | 12 | 0 | . | .
CCOC(=O)c1c(NC(C)=O)sc2c1CCC(C=O)=C2Sc1ccccc1 | 64* | 0 | -14 | 294* | 632* | 12
Cc1cc(C)n2nc(CNS(=O)(=O)c3ccc(C)c(C)c3)nc2n1 | -2 | 1 | . | 1 | . | .
CCc1ccc(-n2c(SCC(=O)c3ccc4c(c3)NC(=O)CO4)nc3ccccc3c2=O)cc1 | 61* | 1 | 27 | 62* | 115* | 118*
CC(=O)c1ccc(NC(=S)N2CCN(CCN3C(=O)c4cccc5cccc(c45)C3=O)CC2)cc1 | -2 | 1 | -28 | -1 | . | .
Cc1occc1C(=O)NNC(=O)NC12CC3CC(CC(C3)C1)C2 | 1 | 1 | 28 | -1 | . | .
c1ccc(SSc2ccccc2)cc1 | 49* | 0 | 51 | 10 | . | 22
COc1cc(OC)cc(-c2oc(=O)c3cc(OC)c(OC)cc3c2C#CCCO)c1 | -2 | -1 | . | 11 | . | .
COc1ccc(/C=N/NC(=O)Nc2cccc3nsnc23)cc1OC | 74* | -1 | 83* | 7 | . | 25
O=C(N[C@@H]1C/C=C\C[C@H](CC(=O)N(CCO)Cc2ccccc2)C(=O)N[C@@H](Cc2ccccc2)COC1=O)OCC1c2ccccc2-c2ccccc21 | 50* | 0 | . | 33 | . | 13

Screening results: PubChem BioAssay, several laboratories
